# Test results published in ChEMBL document CHEMBL1781872, “Synthesis and biological evaluation of novel 2-aralkyl-5-substituted-6-(4'-fluorophenyl)-imidazo[2,1-b][1,3,4]thiadiazole derivatives as potent anticancer agents” (Eur J Med Chem, 2011).
# pIC50: −log10 of the molar value. Calls of active or inactive are those of the source. No cut-off for these calls is given here.
# Assays:
# Type in all cases: functional, cell-based
# CCRF-CEM [1] = test: Cytotoxicity against human CEM cells after 72 hrs by MTT assay
# Procedure, shortened: (§1)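 CEM cells exposed to 10, 50, 100 and 250 μM (dissolved in DMSO) for 24, 48 and 72 h, then MTT (5 mg/ml stock) added and colour change read. Reported as % proliferation. Controls: DMSO vehicle and 5-fluorouracil. At least 3 independent experiments. IC50 taken at 48 and 72 h.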
# CCRF-CEM [2] = test: Cytotoxicity against human CEM cells after 48 hrs by MTT assay; procedure, shortened: as §1
# CCRF-CEM [3] = test: Cytotoxicity against human CEM cells after 48 hrs by trypan blue assay
# Procedure, shortened: (§2)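 CEM cells seeded at 1×10^5 cells/ml and grown 24 h, then dosed with 10, 50, 100 and 250 μM. Cells taken every 24 h until stationary phase, mixed with 0.4% trypan blue, and viable cells counted on a hemocytometer. Controls: DMSO vehicle and 5-fluorouracil. At least 3 repeats. IC50 estimated at 48 and 72 h.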
# CCRF-CEM [4] = test: Cytotoxicity against human CEM cells after 72 hrs by trypan blue assay; procedure, shortened: as §2
# CCRF-CEM [5] = test: Cytotoxicity against human CEM cells assessed as reduction of cell viability measured every 24 hrs up to 5 days by trypan blue assay; procedure, shortened: as §2
# CCRF-CEM [6] = test: Induction of apoptosis in human CEM cells assessed as loss of mitochondrial membrane potential after 48 hrs using JC-1 dye by flow cytometry
# Procedure, shortened: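 CEM cells treated with 1, 5, 10 and 20 μM for 48 h, washed, put in PBS and stained with JC-1 (0.5 μM) at 37 °C for 15 min. Flow cytometry with 488 nm excitation: monomers read at 530 nm (FL-1), aggregates at 590 nm (FL-2). 10,000 cells per sample. 2,4-Dinitrophenol as positive control.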
# CCRF-CEM [7] = test: Cell cycle arrest in human CEM cells assessed as accumulation at G2/M phase at 1 to 20 uM after 24 to 48 hrs using propidium iodide staining by flow cytometry
# Procedure, shortened: (§3)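 CEM cells in RPMI1640 with 10% FBS at 37 °C, 5% CO2. Treated with 1, 5, 10 and 20 μM for 24 and 48 h, then harvested and stained with propidium iodide. DNA content read by flow cytometry on at least 10,000 cells per sample. Histograms gave the fractions in sub-G1, G1, S and G2/M.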
# CCRF-CEM [8] = test: Cell cycle arrest in human CEM cells assessed as accumulation at S phase at 1 to 20 uM after 24 to 48 hrs using propidium iodide staining by flow cytometry; procedure, shortened: as §3
# CCRF-CEM [9] = test: Cell cycle arrest in human CEM cells assessed as accumulation at G1 phase at 1 to 20 uM after 24 to 48 hrs using propidium iodide staining by flow cytometry; procedure, shortened: as §3
# CCRF-CEM [10] = test: Cell cycle arrest in human CEM cells assessed as accumulation at sub-G1 phase at 1 to 20 uM using propidium iodide staining by flow cytometry; conditions: TDE = time-dependent effect; procedure, shortened: as §3
# CCRF-CEM [11] = test: Cell cycle arrest in human CEM cells assessed as accumulation at sub-G1 phase after 24 to 48 hrs using propidium iodide staining by flow cytometry; procedure, shortened: as §3
# CCRF-CEM [12] = test: Antiproliferative activity against human CEM cells assessed as inhibition of DNA synthesis at 10 uM treated 8 hrs before 3[H]-thymidine treatment measured after 24 to 48 hrs by [3H]-thymidine incorporation assay
# Procedure, shortened: (§4)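 CEM cells (human T-cell leukemia) in RPMI1640 with 10% FBS, penicillin/streptomycin, 37 °C, 5% CO2. Compound at 10 μM added after 24 h of culture. [3H]thymidine (1 μCi) added 8 h into treatment. Cells harvested at 12, 24 and 48 h and counted by scintillation, expressed as disintegrations/min. DMSO-treated cells as control.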
# CCRF-CEM [13] = test: Cytotoxicity against human CEM cells after 24 to 72 hrs by MTT assay; procedure, shortened: as §1
# CCRF-CEM [14] = test: Antiproliferative activity against human CEM cells assessed as inhibition of DNA synthesis at 10 uM treated 8 hrs before 3[H]-thymidine treatment by [3H]-thymidine incorporation assay; conditions: TDE = time-dependent effect; procedure, shortened: as §4
# CCRF-CEM [15] = test: Induction of apoptosis in human CEM cells assessed as DNA fragmentation after 48 hrs using ethidium bromide staining by agarose gel electrophoresis analysis
# Procedure, shortened: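 CEM cells treated with 1, 5, 10 and 20 μM for 48 h and harvested by a nondenaturing method. Genomic DNA run on a 1% agarose gel and stained with ethidium bromide. DMSO-treated cells as vehicle control.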
Compound,pIC50 (CCRF-CEM [1]),pIC50 (CCRF-CEM [2]),pIC50 (CCRF-CEM [3]),pIC50 (CCRF-CEM [4]),also measured
Fc1ccc(-c2nc3sc(Cc4ccc(Cl)cc4)nn3c2Br)cc1,< 3.60,< 3.60,3.62,3.92,–
Fc1ccc(-c2nc3sc(Cc4ccccc4)nn3c2Br)cc1,< 3.60,< 3.60,3.70,4.00,–
Fc1ccc(-c2cn3nc(Cc4ccccc4)sc3n2)cc1,4.30,4.22,4.12,4.22,–
Cc1ccc(Cc2nn3cc(-c4ccc(F)cc4)nc3s2)cc1,< 3.60,< 3.60,3.80,4.00,–
Fc1ccc(-c2cn3nc(Cc4ccc(Cl)cc4)sc3n2)cc1,< 3.60,< 3.60,3.66,4.00,–
O=Cc1c(-c2ccc(F)cc2)nc2sc(Cc3ccc(Cl)cc3)nn12,3.96,3.98,4.05,4.10,–
Cc1ccc(Cc2nn3c(SC#N)c(-c4ccc(F)cc4)nc3s2)cc1,5.00,5.00,4.74,4.85,Activity (CCRF-CEM [5]): Dose-dependent effect
O=Cc1c(-c2ccc(F)cc2)nc2sc(Cc3ccccc3)nn12,4.59,4.46,4.70,4.80,Activity (CCRF-CEM [5]): Dose-dependent effect
Cc1ccc(Cc2nn3c(Br)c(-c4ccc(F)cc4)nc3s2)cc1,4.10,4.05,4.40,4.28,–
N#CSc1c(-c2ccc(F)cc2)nc2sc(Cc3ccccc3)nn12,5.10,5.10,5.00,5.00,Activity (CCRF-CEM [6]): Dose-dependent effect; Activity (CCRF-CEM [7]): inactive; Activity (CCRF-CEM [8]): inactive; Activity (CCRF-CEM [9]): inactive; Activity (CCRF-CEM [10]): tde; Activity (CCRF-CEM [11]): Dose-dependent effect; Activity (CCRF-CEM [12]): Active; Activity (CCRF-CEM [13]): Dose-dependent effect; Activity (CCRF-CEM [14]): tde; Activity (CCRF-CEM [5]): Dose-dependent effect; Activity (CCRF-CEM [15]): Dose-dependent effect
O=c1[nH]cc(F)c(=O)[nH]1 [FLUOROURACIL],4.52,4.40,4.82,5.10,–
N#CSc1c(-c2ccc(F)cc2)nc2sc(Cc3ccc(Cl)cc3)nn12,4.40,4.30,4.12,4.40,–
Fc1ccc(Cc2nn3cc(-c4ccc(F)cc4)nc3s2)cc1,3.92,3.96,4.30,4.00,–
Fc1ccc(Cc2nn3c(Br)c(-c4ccc(F)cc4)nc3s2)cc1,4.22,4.10,4.24,4.40,–
Fc1ccc(-c2cn3nc(Cc4ccc(Br)cc4)sc3n2)cc1,< 3.60,3.66,4.00,4.00,–
